Rows were chosen to be rich in hits. Some 2.7% of all compounds tested hit in one or more screens of this group.
ARFGAP1 inhibitor: inhibitors of rat ARFGAP1. Q62848. Arfgap1-stimulated ARF1 GTP hydrolysis, GDP FP detection. inhibition, % at 16.5 µM. hit rate 0.26% among 360,000. AID 651572;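 active = inhibition above a per-plate limit, mean inhibition of low control wells plus 3 SD, cut at about 25% in these data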;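 also: 0% = DMSO wells with enzyme and 100% = wells lacking Arfgap1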
Target sequence (Q62848 1-136 limits assumed): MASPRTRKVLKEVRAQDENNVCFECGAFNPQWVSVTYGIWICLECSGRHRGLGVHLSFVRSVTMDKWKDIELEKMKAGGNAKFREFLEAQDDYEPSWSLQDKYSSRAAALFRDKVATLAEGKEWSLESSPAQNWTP
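Assay system: purified rat His6-Arfgap1 residues 1-136 (GAP domain); Reagent: human Δ17 ARF1 bound to GTP; Dosing: 16.5 µM single point, 1.26% DMSO; Times: GTP hydrolysis reaction 2 h at 25 °C; Signal: FP, GDP Alexa 633 tracer displaced from anti-GDP antibody, 620/688 nm; Measure: % inhibition from polarization.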
PAFAH2 FP inh: PAFAH2 (human) inhibition; recombinant PAFAH2, FP-rhodamine activity probe, fluorescence polarization; inhibition, % at 3.39 µM; hit rate 0.99% among 340,000; AID 492956;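 active = inhibition above the mean over all tested compounds plus 3 SD, cut at about 30% in these data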;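 also: inhibitors block probe labeling of enzyme so polarization drops; 0% = enzyme with DMSO and 100% = wells lacking PAFAH2 protein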
ASAP1 GAP inh: ASAP1 ArfGAP inhibition | inhibition, % at 16.5 µM | hit rate 0.19% among 360,000 | ASAP1-stimulated ARF1 GTP hydrolysis, GDP FP detection; in the data active = inhibition above about 25%;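 also: 0% = vehicle with enzyme and substrate and 100% = no enzyme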
PAFAH1B2 inh: inhibitors of human PAFAH1B2. P68402. recombinant PAFAH1B2, FP-rhodamine activity probe, fluorescence polarization. inhibition, % at 3.39 µM. hit rate 1.2% among 340,000;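 active = inhibition above the mean of all tested compounds plus 3 SD, cut at about 24% in these data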;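 also: 0% = enzyme with DMSO and 100% = wells lacking PAFAH1B2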
Target sequence (P68402 whole entry, looked up): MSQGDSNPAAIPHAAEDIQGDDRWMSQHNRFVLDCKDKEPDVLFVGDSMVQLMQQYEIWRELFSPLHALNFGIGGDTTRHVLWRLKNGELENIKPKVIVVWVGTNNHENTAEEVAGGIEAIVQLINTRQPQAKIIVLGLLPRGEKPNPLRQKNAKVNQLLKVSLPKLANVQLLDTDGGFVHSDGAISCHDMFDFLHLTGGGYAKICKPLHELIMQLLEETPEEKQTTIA
PAFAH1B3 inh: inhibitors of human PAFAH1B3 | Q15102 | recombinant PAFAH1B3, FP-rhodamine probe, fluorescence polarization | inhibition, % at 3.39 µM | hit rate 0.28% among 340,000 | AID 492972;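 active = inhibition above the screen-wide average of all tested compounds plus 3 SD, cut at about 25% in these data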;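 also: 0% = enzyme with DMSO only and 100% = wells lacking PAFAH1B3 protein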
Target sequence (Q15102 whole entry, looked up): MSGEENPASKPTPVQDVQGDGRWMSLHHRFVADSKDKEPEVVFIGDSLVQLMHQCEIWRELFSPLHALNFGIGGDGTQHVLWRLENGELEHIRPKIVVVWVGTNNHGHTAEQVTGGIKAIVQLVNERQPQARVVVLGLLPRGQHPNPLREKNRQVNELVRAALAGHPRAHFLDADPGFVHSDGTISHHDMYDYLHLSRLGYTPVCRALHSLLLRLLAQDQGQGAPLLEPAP
pPAFAH FP inh: pPAFAH (human) enzyme inhibition; Q13093; recombinant pPAFAH, FP-rhodamine probe fluorescence polarization; inhibition, % at 3.39 µM; hit rate 1.5% among 330,000; AID 463082;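 active = inhibition above the mean inhibition across the screen plus 3 SD, cut at about 25% in these data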;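 also: inhibitors block binding of the rhodamine activity-based probe so polarization drops; 0% = enzyme with DMSO and 100% = wells lacking pPAFAH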
pPAFAH FP conf: pPAFAH (human) inhibition, confirmed. inhibition, % at 3.39 µM. shares compounds with pPAFAH FP inh. recombinant pPAFAH, FP-Rh probe fluorescence polarization. hit rate 72% among 2,300;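 active = mean inhibition of the triplicate above the hit cutoff set for the earlier primary screen, cut at about 25% in these data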;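 also: 0% = enzyme with DMSO and 100% = wells lacking pPAFAH enzyme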
Active calls of the source: *.

Screening COC(=O)c1cc2c(c3c4cc(OC)ccc4n(C(=O)c4ccccc4)c13)C(=O)N(Cc1ccco1)C2 returned ARFGAP1 inhibitor 0.9 and ASAP1 GAP inh 6.0.
CN(C)c1ccc(N2C(=O)CSC2=S)cc1 was read as ARFGAP1 inhibitor 10.8, PAFAH2 FP inh -9.0, ASAP1 GAP inh -6.1, PAFAH1B2 inh -3.2, PAFAH1B3 inh -9.6, pPAFAH FP inh 36.8* and pPAFAH FP conf -0.2.
Screening Cc1cc(C(=O)CSc2nc(N)cc(=O)[nH]2)c(C)n1CCc1ccc(F)cc1 returned ARFGAP1 inhibitor 1.8, PAFAH2 FP inh -8.7, ASAP1 GAP inh 14.5, PAFAH1B2 inh -3.6, PAFAH1B3 inh -11.8, pPAFAH FP inh 61.3* and pPAFAH FP conf 61.5*.
CCN(CC(=O)NCc1ccc(F)cc1)CC(=O)Nc1ccc(Br)cc1F was read as ARFGAP1 inhibitor 11.7, PAFAH2 FP inh 5.8, ASAP1 GAP inh -3.1, PAFAH1B2 inh 7.6, PAFAH1B3 inh 5.4 and pPAFAH FP inh -6.7.
`Cc1cc(C(=O)CSc2cccc[n+]2[O-])c(C)n1-c1ccccc1` gave ARFGAP1 inhibitor 4.7, PAFAH2 FP inh 11.2, ASAP1 GAP inh -0.5, PAFAH1B2 inh -2.5, PAFAH1B3 inh 3.0 and pPAFAH FP inh 1.5.
Screening CC(C)N(C(=O)[C@H]1C[C@H](CC(=O)NCC23CC4CC(CC(C4)C2)C3)C(=O)N2CCc3c([nH]c4cc(CCC(=O)N(C)C)ccc34)[C@]12C)C(C)C returned ARFGAP1 inhibitor 2.2, PAFAH2 FP inh -2.6, ASAP1 GAP inh 0.9, PAFAH1B2 inh 5.2, PAFAH1B3 inh 4.6, pPAFAH FP inh 45.0* and pPAFAH FP conf 32.5*.
For Cn1nnnc1Sc1ncnc2scc(-c3ccc([N+](=O)[O-])cc3)c12 the results were ARFGAP1 inhibitor -1.6, PAFAH2 FP inh 5.2, ASAP1 GAP inh 0.5, PAFAH1B2 inh 3.6, PAFAH1B3 inh 3.8 and pPAFAH FP inh 7.7.
COc1cc(/C=C(\C#N)C(=O)c2ccc(O)c(O)c2)cc(I)c1O was read as ARFGAP1 inhibitor -4.7, PAFAH2 FP inh 66.6*, ASAP1 GAP inh -18.2, PAFAH1B2 inh 85.7*, PAFAH1B3 inh -10.5, pPAFAH FP inh 79.2* and pPAFAH FP conf 71.1*.
For COC(=O)c1ccc(=O)c2nc3/c(=C/O)c(O)cc(=O)c3[nH]c12 the results were ARFGAP1 inhibitor -18.5, PAFAH2 FP inh 81.2*, ASAP1 GAP inh 1.4, PAFAH1B2 inh 60.3*, PAFAH1B3 inh 65.6*, pPAFAH FP inh 91.5* and pPAFAH FP conf 91.3*.
`CC(N=Cc1cccc(O)c1O)c1ccccc1` (stereo not drawn) gave PAFAH2 FP inh 26.4, PAFAH1B2 inh 16.7, PAFAH1B3 inh 24.4, pPAFAH FP inh 66.4* and pPAFAH FP conf 16.6.
For O=S1(=O)N[C@H](c2ccccc2)COc2cc(Br)ccc21 the results were ARFGAP1 inhibitor 6.8 and ASAP1 GAP inh 7.1.
`CC(C)=CCC/C(C)=C/CNC(=O)C[C@H]1C[C@H](C(=O)N2CCCCC2)[C@@]2(C)c3[nH]c4cc(CCC(=O)N(C)C)ccc4c3CCN2C1=O` gave PAFAH2 FP inh 9.6, PAFAH1B2 inh 4.6, PAFAH1B3 inh 6.9, pPAFAH FP inh 54.7* and pPAFAH FP conf 42.0*.
CSc1ccc(/C=C2/C(=N)N3N=C(CC(=O)N4CCCC4)SC3=NC2=O)cc1 was read as ARFGAP1 inhibitor 3.7, PAFAH2 FP inh 1.5, ASAP1 GAP inh -8.6, PAFAH1B2 inh 4.4, PAFAH1B3 inh 5.4 and pPAFAH FP inh 5.8.
`CC(=O)C1=C(C)N(Cc2ccc(F)cc2)C(=S)NC1c1ccc(Cl)cc1` (stereo not drawn) gave ARFGAP1 inhibitor 10.7 and ASAP1 GAP inh -4.5.
`CN1C(=O)C(=C2CCCCCC2)SC1=S` gave ARFGAP1 inhibitor -9.7, PAFAH2 FP inh -2.2, ASAP1 GAP inh -7.6, PAFAH1B2 inh 5.5, PAFAH1B3 inh 6.6 and pPAFAH FP inh 2.9.
Screening O=[N+]([O-])c1ccc(CN2CCCCCC2)cc1 returned ARFGAP1 inhibitor 17.8, PAFAH2 FP inh -5.7, ASAP1 GAP inh -0.6, PAFAH1B2 inh 6.5, PAFAH1B3 inh 6.2 and pPAFAH FP inh 2.5.
`O=C(NCCO)C(=O)c1c(-c2ccc(Cl)cc2)cc2ccccn12` gave ARFGAP1 inhibitor -7.7, PAFAH2 FP inh 3.5, ASAP1 GAP inh 4.0, PAFAH1B2 inh 1.9, PAFAH1B3 inh 2.6 and pPAFAH FP inh 0.4.
For N#Cc1ccc(Cl)cc1NC(=O)COC(=O)c1ccc(S(=O)(=O)N2CCCC2)cc1 the results were ARFGAP1 inhibitor 2.8, PAFAH2 FP inh 4.8, ASAP1 GAP inh 4.9, PAFAH1B2 inh 4.4, PAFAH1B3 inh 3.2 and pPAFAH FP inh 2.4.
COc1cc(/C=C/C(=O)OCC(=O)N2CCC(Cc3ccccc3)CC2)ccc1O was read as ARFGAP1 inhibitor -2.8, PAFAH2 FP inh 13.8, ASAP1 GAP inh -9.9, PAFAH1B2 inh -2.4, PAFAH1B3 inh 6.1 and pPAFAH FP inh 11.8.
`CC1(C)CCC/C(=C\c2ccccc2)C1=O` gave ARFGAP1 inhibitor -1.7, PAFAH2 FP inh 2.0, ASAP1 GAP inh -12.9, PAFAH1B2 inh 3.1, PAFAH1B3 inh 3.9, pPAFAH FP inh 45.8* and pPAFAH FP conf 7.8.
COc1ccc(-c2nc(-c3ccccc3)[nH]c(=O)c2C#N)cc1 was read as ARFGAP1 inhibitor 3.1, PAFAH2 FP inh 3.7, ASAP1 GAP inh -11.2, PAFAH1B2 inh -6.2, PAFAH1B3 inh -5.6, pPAFAH FP inh 52.1* and pPAFAH FP conf 0.1.
`Cc1ccc(C(=O)NCC(=O)OCCCOC(=O)CNC(=O)c2ccc(C)c(C)c2)cc1C` gave ARFGAP1 inhibitor 0.6, PAFAH2 FP inh 0.8, ASAP1 GAP inh 2.3, PAFAH1B2 inh 13.0, PAFAH1B3 inh 4.0 and pPAFAH FP inh 4.3.
Screening Cc1cc2c(c(=O)o1)[C@@]1(C(=O)N(C)c3c(Br)cccc31)C1=C(CCCC1=O)O2 returned ARFGAP1 inhibitor 7.1 and ASAP1 GAP inh 0.0.
For Cc1ccc(C(=O)n2nc(-c3ccccc3)nc2NCc2ccco2)cc1 the results were ARFGAP1 inhibitor -4.8, PAFAH2 FP inh 6.8, ASAP1 GAP inh -5.1, PAFAH1B2 inh 2.8, PAFAH1B3 inh 4.9, pPAFAH FP inh 74.2* and pPAFAH FP conf 0.9.
Screening CC(C)=CCc1c2c(c(O)c3c(=O)c4c(oc13)-c1cc(O)c(O)cc1OC4C=C(C)C)C=CC(C)(C)O2 (stereo not drawn) returned pPAFAH FP inh 37.1* and pPAFAH FP conf 52.0*.
Screening COc1ccc(NS(=O)(=O)c2ccc(O)c(NC(=O)c3ccc(S(=O)(=O)N4CCCCCC4)cc3)c2)cc1 returned ARFGAP1 inhibitor -3.5, PAFAH2 FP inh -26.0, ASAP1 GAP inh -14.4, PAFAH1B2 inh 1.1, PAFAH1B3 inh -16.1, pPAFAH FP inh 46.3* and pPAFAH FP conf 57.1*.

Assay outcomes (PubChem)
